Data set [1] addresses Thyroid hormone receptor beta (Homo sapiens, UniProt P10828). Nature of the data set: Displacement of [125I]T3 from recombinant thyroid hormone receptor beta expressed in sf9 cells by scintillation proximity assay. In general terms: Displacement assays read how much labelled ligand stays bound in the presence of the test substance.
The nature of data set [2]: AUC (0 to 24 hrs) in Sprague-Dawley rat at 5 mg/kg, iv. Set-up: time < 24 hr, dose 5 mg/kg, route intravenous. Conditions: plasma; call rule not given here. It counts as ADME, organism-based. The gist of the method: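 Male SD rats received MB07344 at 5 mg/kg i.v. Pharmacokinetic parameters, including AUC over 0–24 h, were derived from the temporal plasma concentration profile of MB07344.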
Data set [3] can be described thus: AUC (0 to 24 hrs) in Sprague-Dawley rat at 10 mg/kg, iv. Set-up: time < 24 hr, dose 10 mg/kg, route intravenous. It counts as ADME, organism-based. Conditions: plasma. An outline of the steps:
(§1)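 Male SD rats, naïve or bile duct-cannulated (n = 3 per group), given MB07344 at 10 mg/kg i.v. MB07344 measured in plasma and in collected bile. AUC over 0–24 h taken from the plasma concentration–time profile.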

Data set [4] can be described thus: Inhibition of CYP3A in Sprague-Dawley rat liver microsome at 10 uM. Type of data set: ADME. Conditions: microsomes. (In general: Microsomes from liver hold many membrane-bound enzymes, among them those of drug oxidation.)
Data set [5] in a line: Cmax in Sprague-Dawley rat at 5 mg/kg, iv. It counts as ADME, organism-based. Conditions: in vivo. Set-up: dose 5 mg/kg, route intravenous. An outline of the steps:
(§2)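 Male SD rats received a 5 mg/kg i.v. dose. Parameters were derived from the plasma concentration–time profile of the parent and its active metabolite.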

A short description of data set [6]: Clearance in Sprague-Dawley rat at 5 mg/kg, iv. It counts as ADME, organism-based. Set-up: dose 5 mg/kg, route intravenous. Conditions: in vivo. The gist of the method: as §2
Data set [7] has as its target Thyroid hormone receptor alpha (Homo sapiens, UniProt P10827). Briefly: Displacement of [125I]T3 from recombinant thyroid hormone receptor alpha expressed in sf9 cells by scintillation proximity assay.
The next data set relates to Hepatocyte. Briefly: Cmax per10'6 cells in Sprague-Dawley rat hepatocytes at 10 uM. Type of data set: ADME, Liver. Set-up: dose 10 uM. An outline of the steps: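 Freshly isolated rat hepatocytes were incubated with compound. Intracellular levels of the active phosphonate were followed over time and expressed per 10⁶ cells, giving Cmax and tmax.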
Data set [8] is described as follows: Drug excretion in Sprague-Dawley rat urine at 2 mg/kg, iv after 96 hrs. It counts as ADME, organism-based. Set-up: dose 2 mg/kg, route intravenous. Conditions: read-out: Activity. An outline of the steps:
(§3)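 Mass balance used male SD rats (n = 6) given [³H]-labelled compound (2 mg/kg, 45.5 mCi/mmol) as an i.v. bolus. Cumulative radioactivity in urine, wash and feces was monitored at 0, 12, 24, 48, 72 and 96 h.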

The nature of data set [9]: Drug excretion in bile duct-canulated Sprague-Dawley rat bile at 10 mg/kg, iv. Type of data set: ADME, organism-based. Set-up: dose 10 mg/kg, route intravenous. Conditions: read-out: Activity. An outline of the steps: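 Naïve and bile duct-cannulated SD rats (n = 3 per group) received 10 mg/kg i.v. Compound levels were measured in the collected bile and in plasma.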

The nature of data set [10]: AUC (0 to 24 hrs) in bile-diverted Sprague-Dawley rat at 10 mg/kg, iv. Type of data set: ADME, organism-based. Set-up: time < 24 hr, dose 10 mg/kg, route intravenous. Conditions: plasma. The gist of the method: as §1
Data set [11] in a line: Half life in Sprague-Dawley rat at 5 mg/kg, iv. Type of data set: ADME, organism-based. Set-up: dose 5 mg/kg, route intravenous. Conditions: in vivo. The gist of the method: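 Male SD rats given a single 5 mg/kg i.v. dose. Half-life derived from the plasma concentration–time profile of the parent compound.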
Data set [12] can be described thus: Drug excretion in Sprague-Dawley rat feces at 2 mg/kg, iv after 96 hrs. It counts as ADME, organism-based. Set-up: dose 2 mg/kg, route intravenous. Conditions: faeces, read-out: Activity. An outline of the steps:
as §3

A short description of data set [13]: Volume of distribution in Sprague-Dawley rat at 5 mg/kg, iv. Set-up: dose 5 mg/kg, route intravenous. Conditions: in vivo. Type of data set: ADME, organism-based.

Sequence of Thyroid hormone receptor beta (P10828 whole entry): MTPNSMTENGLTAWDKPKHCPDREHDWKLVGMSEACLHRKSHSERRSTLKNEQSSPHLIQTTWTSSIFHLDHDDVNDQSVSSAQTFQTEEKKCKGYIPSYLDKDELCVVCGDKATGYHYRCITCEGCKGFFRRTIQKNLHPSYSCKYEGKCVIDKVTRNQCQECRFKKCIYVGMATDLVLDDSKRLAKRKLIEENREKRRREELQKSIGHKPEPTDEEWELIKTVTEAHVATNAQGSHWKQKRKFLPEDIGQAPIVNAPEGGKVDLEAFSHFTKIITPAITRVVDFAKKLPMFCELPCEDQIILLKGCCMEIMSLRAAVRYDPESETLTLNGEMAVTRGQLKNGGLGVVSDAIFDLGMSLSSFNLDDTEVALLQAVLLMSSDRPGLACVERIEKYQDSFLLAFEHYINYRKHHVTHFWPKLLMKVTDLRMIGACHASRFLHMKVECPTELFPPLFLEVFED
Sequence of Thyroid hormone receptor alpha (P10827 whole entry): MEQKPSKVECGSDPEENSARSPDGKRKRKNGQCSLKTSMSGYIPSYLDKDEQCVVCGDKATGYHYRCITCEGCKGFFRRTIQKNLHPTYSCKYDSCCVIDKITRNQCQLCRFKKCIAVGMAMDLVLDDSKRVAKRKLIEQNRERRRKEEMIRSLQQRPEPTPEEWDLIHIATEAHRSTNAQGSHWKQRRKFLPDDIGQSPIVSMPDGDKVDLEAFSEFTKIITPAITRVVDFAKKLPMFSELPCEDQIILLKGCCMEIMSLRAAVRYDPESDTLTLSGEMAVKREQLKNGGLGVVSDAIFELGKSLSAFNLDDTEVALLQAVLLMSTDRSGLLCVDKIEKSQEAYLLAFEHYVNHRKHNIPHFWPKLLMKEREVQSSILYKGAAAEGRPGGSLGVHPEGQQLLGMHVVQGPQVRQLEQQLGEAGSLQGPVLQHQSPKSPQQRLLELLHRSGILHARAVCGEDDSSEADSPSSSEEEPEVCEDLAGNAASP

In the case of `Cc1cc(OCP(=O)(O)O)cc(C)c1Cc1ccc(O)c(C(C)C)c1` [MB07344], the Ki was 2.17 nM in data set [1] and 35.2 nM in [7]. Moreover, the values for the AUC(0-t) at 24 h in [2], in data set [3] and in [10] were 16600 ng·h/mL, 35100 ng·h/mL and 48100 ng·h/mL, respectively. For the same compound, in [4], the Activity result is listed as “Not Active”. Moreover, the Cmax in [5] is 40400 ng/mL; in the data set with Hepatocyte it was 1.77 nmol. Also, the clearance in data set [6] is 4.67 mL/min/kg. Further, the figures for the dose excreted at 96 h in [8] and in data set [12] were 2% and 98%, respectively. Also, in data set [9], the dose excreted is 50%. Besides, the half-life in [11] is 1.27 h. The same compound had a Vd in data set [13] of 0.39 L/kg.

A word on the Ki: it is a measure of affinity in units of concentration, obtained from inhibition or displacement. A word on the AUC(0-t): it is exposure summed from dosing to a finite time, without extrapolation to infinity. The low end stands for low exposure, the high end for high exposure. For orientation: clearance means the volume of plasma or blood freed of the substance per unit of time. Low values mean a low capacity for elimination, high ones a high capacity for elimination. The term half-life denotes the time in which the quantity being followed falls by half. High values mean slow loss, low ones fast loss. What is called Vd is the apparent volume that relates the amount in the body to the concentration in plasma or blood. Lower therefore signals confinement near the circulation.

Source of the values: ChEMBL document CHEMBL1156517, “Targeting thyroid hormone receptor-beta agonists to the liver reduces cholesterol and triglycerides and improves the therapeutic index” (Proc Natl Acad Sci U S A, 2007).
